# Measurements reported in ChEMBL document CHEMBL3784986, “Discovery and Characterization of Biased Allosteric Agonists of the Chemokine Receptor CXCR3” (J Med Chem, 2016).
# Active and inactive are the calls of the source. The rule behind the calls is not given here.
# How the values were obtained:
# [1] = target: T1, C-X-C chemokine receptor type 3 (Homo sapiens) (UniProt P49682); test: Inhibition of CXCL10-mediated activation of human CXCR3 expressed in HEK cells; type: cell-based; conditions: HEK293
# T1 sequence (whole entry): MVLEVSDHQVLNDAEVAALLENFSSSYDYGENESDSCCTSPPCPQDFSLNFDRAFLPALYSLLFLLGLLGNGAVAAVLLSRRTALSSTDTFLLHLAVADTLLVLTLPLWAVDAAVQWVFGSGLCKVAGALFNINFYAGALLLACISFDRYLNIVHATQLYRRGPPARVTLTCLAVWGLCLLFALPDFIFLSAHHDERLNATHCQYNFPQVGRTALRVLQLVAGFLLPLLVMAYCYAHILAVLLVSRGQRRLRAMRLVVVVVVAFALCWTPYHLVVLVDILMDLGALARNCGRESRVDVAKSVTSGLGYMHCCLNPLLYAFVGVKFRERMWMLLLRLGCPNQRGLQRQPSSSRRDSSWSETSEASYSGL
# [2] = target: T1, C-X-C chemokine receptor type 3 (Homo sapiens); test: Positive allosteric modulation of human CXCR3 expressed in HEK293T cell membranes after 30 mins by [35S]GTPgammaS incorporation assay relative to CXCL11; type: functional; conditions: HEK-293T
# Method in brief: (§1)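 Membranes from HEK293 cells stably expressing CXCR3 (30 µg/mL protein) in 20 mM HEPES, 10 mM MgCl2, 100 mM NaCl, 100 mg/L saponin, pH 7.4. Compound plus 1 µM GDP preincubated 30 min at 37 °C, then 0.10 nM [35S]GTPγS added for 30 min at 37 °C. Filtered on GF/B and counted. Efficacy expressed as % of CXCL11. Three experiments in triplicate, pEC50 by nonlinear regression.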
# [3] = target: T1, C-X-C chemokine receptor type 3 (Homo sapiens); test: Positive allosteric modulation of human CXCR3 expressed in HEK293T cell membranes after 30 mins by [35S]GTPgammaS incorporation assay; type: functional; conditions: HEK-293T; method in brief: as §1
# [4] = target: T1, C-X-C chemokine receptor type 3 (Homo sapiens); test: Inhibition of CXCL11-mediated activation of human CXCR3 expressed in HEK cells; type: cell-based; conditions: HEK293
# [5] = target: T1, C-X-C chemokine receptor type 3 (Homo sapiens); test: Positive allosteric modulation of ProLink2-tagged wild type CXCR3 (unknown origin) expressed in HEK293T cells assessed as beta-arrestin-2 recruitment incubated for 4 hrs by chemiluminescence-based microplate reader method relative to CXCL11; type: cell-based; conditions: HEK-293T
# Method in brief: (§2)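 HEK293 cells stably expressing β-gal enzyme acceptor, transiently transfected with PK1- or PK2-tagged wild-type CXCR3, 2000 cells/well, grown overnight at 37 °C. Compounds or CXCL11 in PBS pH 7.4 with 0.20% BSA added for 4 h. Detection mix 60 min at room temperature, then chemiluminescence read. Efficacy expressed as % of CXCL11 effect. Two to three experiments in triplicate.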
# [6] = target: T1, C-X-C chemokine receptor type 3 (Homo sapiens); test: Positive allosteric modulation of ProLink1-tagged wild type CXCR3 (unknown origin) expressed in HEK293T cells assessed as beta-arrestin-2 recruitment incubated for 4 hrs by chemiluminescence-based microplate reader method relative to CXCL11; type: cell-based; conditions: HEK-293T; method in brief: as §2
# [7] = Cytotoxicity against HEK293T cells expressing CXCR3 at 10 uM incubated overnight by ApoTox-Glo Triplex assay; type: cell-based; conditions: human, hek-293t
# Method in brief: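 10,000 HEK293T cells stably expressing CXCR3 incubated overnight with compound at 10 µM. ApoTox-Glo triplex. Viability read by fluorescence at 400Ex/505Em (GF-AFC) and cytotoxicity at 485Ex/520Em (bis-AAF-R110), each after a 30 min reagent step. Caspase-3/7 luminescence then read after a further 30 min.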
# [8] = target: T1, C-X-C chemokine receptor type 3 (Homo sapiens); test: Positive allosteric modulation of ProLink1-tagged wild type CXCR3 (unknown origin) expressed in HEK293T cells assessed as beta-arrestin-2 recruitment incubated for 4 hrs by chemiluminescence-based microplate reader method; type: cell-based; conditions: HEK-293T; method in brief: as §2
SMILES,inhibition [1],Efficacy [2],pEC50 [3],inhibition [4],Efficacy [5] [%],Efficacy [6],Activity [3],pEC50 [8],Activity [7]
CC(C)(C)OC(=O)N[C@@H](CCCCNC(=O)[C@@H]1Cc2ccccc2CN1)C(=O)NCC(c1ccccc1)c1ccccc1,inactive,34%,,inactive,79,31%,,,Non-toxic
NCCCC[C@H](NC(=O)[C@@H]1Cc2ccccc2CN1C(=O)CCC(=O)c1ccccc1)C(=O)NCC(c1ccccc1)c1ccccc1.O=C(O)C(F)(F)F,,109%,,,,139%,Dose-dependent effect,,Non-toxic
CC(C)(C)OC(=O)N[C@@H](CCCCNC(=O)[C@@H]1Cc2ccccc2CN1C(=O)CCc1ccccc1)C(=O)NCC(c1ccccc1)c1ccccc1,inactive,30%,,inactive,29,19%,,,Non-toxic
NCCCC[C@@H](NC(=O)[C@@H]1Cc2ccccc2CN1C(=O)CCC(=O)c1ccccc1)C(=O)NCC(c1ccccc1)c1ccccc1,,85%,,,198,108%,,,
CN1CCN(C(=O)CCC(=O)N2Cc3ccccc3C[C@H]2C(=O)NCCCC[C@H](NC(=O)OC(C)(C)C)C(=O)NCC(c2ccccc2)c2ccccc2)CC1,inactive,inactive,inactive,inactive,,inactive,,inactive,
CC(C)(C)OC(=O)N[C@@H](CCCCNC(=O)[C@@H]1Cc2ccccc2CN1C(=O)CCCc1ccccc1)C(=O)NCC(c1ccccc1)c1ccccc1,inactive,29%,,inactive,,inactive,,inactive,Non-toxic
CC(C)(C)OC(=O)NCCCC[C@H](NC(=O)OCc1ccccc1)C(=O)NCC(c1ccccc1)c1ccccc1,,,,,,,,,Non-toxic
N[C@H](CCCCNC(=O)[C@@H]1Cc2ccccc2CN1C(=O)CCC(=O)c1ccccc1)C(=O)NCC(c1ccccc1)c1ccccc1,inactive,25%,,inactive,79,28%,,,
N[C@@H](CCCCNC(=O)[C@@H]1Cc2ccccc2CN1)C(=O)NCC(c1ccccc1)c1ccccc1,inactive,40%,,inactive,85,14%,,,
N[C@@H](CCCCNC(=O)[C@@H]1Cc2ccccc2CN1C(=O)CCCC(=O)c1ccccc1)C(=O)NCC(c1ccccc1)c1ccccc1,inactive,inactive,inactive,inactive,91,20%,,,
N[C@@H](CCCCNC(=O)[C@@H]1Cc2ccccc2CN1C(=O)CCC(=O)c1ccccc1)C(=O)NCC(c1ccccc1)c1ccccc1,inactive,inactive,inactive,inactive,27,17%,,,
CC(C)(C)OC(=O)N[C@@H](CCCCNC(=O)[C@@H]1Cc2ccccc2CN1C(=O)CCC(=O)N1CCOCC1)C(=O)NCC(c1ccccc1)c1ccccc1,inactive,inactive,inactive,inactive,,inactive,,inactive,
CC(C)(C)OC(=O)N[C@@H](CCCCNC(=O)[C@@H]1Cc2ccccc2CN1C(=O)CCC(=O)N1CCCCC1)C(=O)NCC(c1ccccc1)c1ccccc1,inactive,inactive,inactive,inactive,,inactive,,inactive,
CC(C)(C)OC(=O)N[C@H](CCCCNC(=O)[C@@H]1Cc2ccccc2CN1)C(=O)NCC(c1ccccc1)c1ccccc1,inactive,,,inactive,,,,,Non-toxic

# Second part, led by results:
inhibition [1],Efficacy [2],pEC50 [3],inhibition [4],Efficacy [5] [%],Efficacy [6],Activity [3],pEC50 [8],SMILES,Activity [7]
inactive,inactive,inactive,inactive,63,34%,,,CC(=O)CCC(=O)N1Cc2ccccc2C[C@H]1C(=O)NCCCC[C@H](NC(=O)OC(C)(C)C)C(=O)NCC(c1ccccc1)c1ccccc1,Non-toxic
inactive,inactive,inactive,inactive,,inactive,,inactive,CC(C)(C)OC(=O)N[C@@H](CCCCNC(=O)[C@@H]1Cc2ccccc2CN1C(=O)CCC(=O)c1ccco1)C(=O)NCC(c1ccccc1)c1ccccc1,
inactive,inactive,inactive,inactive,88,16%,,,CC(C)(C)OC(=O)N[C@H](CCCCNC(=O)[C@@H]1Cc2ccccc2CN1C(=O)CCC(=O)c1ccccc1)C(=O)NCC(c1ccccc1)c1ccccc1,Non-toxic
inactive,18%,,inactive,,inactive,,inactive,COc1ccc(C(=O)CCC(=O)N2Cc3ccccc3C[C@H]2C(=O)NCCCC[C@H](NC(=O)OC(C)(C)C)C(=O)NCC(c2ccccc2)c2ccccc2)cc1OC,Non-toxic
inactive,inactive,inactive,inactive,,inactive,,inactive,CC(C)(C)OC(=O)N[C@@H](CCCCNC(=O)[C@@H]1Cc2ccccc2CN1C(=O)CCC(=O)c1cccs1)C(=O)NCC(c1ccccc1)c1ccccc1,
inactive,inactive,inactive,inactive,56,20%,,,CC(C)(C)OC(=O)N[C@@H](CCCCNC(=O)[C@@H]1Cc2ccccc2CN1C(=O)CCCC(=O)c1ccccc1)C(=O)NCC(c1ccccc1)c1ccccc1,Non-toxic
inactive,20%,,inactive,,inactive,,inactive,CC(C)(C)OC(=O)N[C@@H](CCCCNC(=O)[C@@H]1Cc2ccccc2CN1C(=O)CCC(=O)c1ccc(F)cc1)C(=O)NCC(c1ccccc1)c1ccccc1,Non-toxic
inactive,25%,,inactive,,inactive,,inactive,CC(C)(C)OC(=O)N[C@@H](CCCCNC(=O)[C@@H]1Cc2ccccc2CN1C(=O)CCC(=O)c1ccc(S(C)(=O)=O)cc1)C(=O)NCC(c1ccccc1)c1ccccc1,Non-toxic
,33%,,,30,36%,,,CC(C)(C)OC(=O)NCCCC[C@@H](NC(=O)[C@@H]1Cc2ccccc2CN1C(=O)CCC(=O)c1ccccc1)C(=O)NCC(c1ccccc1)c1ccccc1,
